Test results: ChEMBL document CHEMBL2380237, “Substituted imidazopyridazines are potent and selective inhibitors of Plasmodium falciparum calcium-dependent protein kinase 1 (PfCDPK1)” (Bioorg Med Chem Lett, 2013)
Calls of active or inactive are those of the source. The calls are words filed in the database; no cut-off is given here.

Columns and labels:
Plasmodium berghei = experiment: Inhibition of Plasmodium berghei recombinant CDPK1 by fluorescence assay in presence of rhodamine-labeled ParM
Method in brief: (§1)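 Recombinant CDPK1 (P. berghei or P. vivax) ATPase activity followed with an ADP-sensitive biosensor, rhodamine-labeled ParM; reaction progress tracked as rising fluorescence from ADP accumulation on a plate reader.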

Plasmodium vivax = experiment: Inhibition of Plasmodium vivax recombinant CDPK1 by fluorescence assay in presence of rhodamine-labeled ParM; method in brief: as §1
[1] = target: Phosphorylase kinase (Homo sapiens) (UniProt P15735+P46020+P46019+Q93100+Q16816); experiment: Inhibition of human PHK at 1 uM; format: protein-complex assay
[2] = target: Receptor tyrosine-protein kinase erbB-4 (Homo sapiens) (UniProt Q15303); experiment: Inhibition of human HER4 at 1 uM
[3] = target: Calcium/calmodulin-dependent protein kinase type 1 (Homo sapiens) (UniProt Q14012); experiment: Inhibition of human CAMK1 at 1 uM
Sequence of Calcium/calmodulin-dependent protein kinase type 1 (Homo sapiens) (Q14012 whole entry, looked up): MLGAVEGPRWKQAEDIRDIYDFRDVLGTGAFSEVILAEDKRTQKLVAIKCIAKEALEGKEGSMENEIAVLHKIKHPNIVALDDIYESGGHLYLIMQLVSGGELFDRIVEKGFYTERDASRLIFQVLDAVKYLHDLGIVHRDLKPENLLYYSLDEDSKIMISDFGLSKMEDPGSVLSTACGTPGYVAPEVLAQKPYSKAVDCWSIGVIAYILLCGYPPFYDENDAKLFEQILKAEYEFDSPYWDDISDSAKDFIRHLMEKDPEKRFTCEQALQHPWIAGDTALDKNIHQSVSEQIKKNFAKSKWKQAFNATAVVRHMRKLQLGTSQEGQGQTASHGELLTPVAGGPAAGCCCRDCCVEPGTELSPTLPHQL

[4] = target: T1, NUAK family SNF1-like kinase 1 (Homo sapiens) (UniProt O60285); experiment: Inhibition of human NUAK1 at 1 uM
T1 sequence (whole entry): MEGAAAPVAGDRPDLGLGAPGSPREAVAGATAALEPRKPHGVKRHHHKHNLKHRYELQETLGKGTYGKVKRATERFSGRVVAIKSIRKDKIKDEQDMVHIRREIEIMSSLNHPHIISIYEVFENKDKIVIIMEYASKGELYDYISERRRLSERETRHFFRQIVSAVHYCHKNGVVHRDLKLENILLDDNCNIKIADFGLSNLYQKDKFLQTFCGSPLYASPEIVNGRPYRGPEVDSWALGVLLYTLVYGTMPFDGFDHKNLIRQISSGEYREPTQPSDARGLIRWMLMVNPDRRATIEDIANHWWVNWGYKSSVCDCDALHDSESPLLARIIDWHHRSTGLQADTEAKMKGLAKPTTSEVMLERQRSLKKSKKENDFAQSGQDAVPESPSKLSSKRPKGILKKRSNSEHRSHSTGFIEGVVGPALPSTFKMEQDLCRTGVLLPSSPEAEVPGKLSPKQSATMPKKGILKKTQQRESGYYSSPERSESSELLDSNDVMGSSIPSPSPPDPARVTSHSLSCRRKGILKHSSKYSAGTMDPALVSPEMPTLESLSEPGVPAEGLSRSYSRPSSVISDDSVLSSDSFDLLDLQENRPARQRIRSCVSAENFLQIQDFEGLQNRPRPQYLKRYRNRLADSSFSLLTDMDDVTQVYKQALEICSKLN

[5] = target: Ribosomal protein S6 kinase alpha-1 (Homo sapiens) (UniProt Q15418); experiment: Inhibition of human RSK1 at 1 uM
Sequence of Ribosomal protein S6 kinase alpha-1 (Homo sapiens) (Q15418 whole entry): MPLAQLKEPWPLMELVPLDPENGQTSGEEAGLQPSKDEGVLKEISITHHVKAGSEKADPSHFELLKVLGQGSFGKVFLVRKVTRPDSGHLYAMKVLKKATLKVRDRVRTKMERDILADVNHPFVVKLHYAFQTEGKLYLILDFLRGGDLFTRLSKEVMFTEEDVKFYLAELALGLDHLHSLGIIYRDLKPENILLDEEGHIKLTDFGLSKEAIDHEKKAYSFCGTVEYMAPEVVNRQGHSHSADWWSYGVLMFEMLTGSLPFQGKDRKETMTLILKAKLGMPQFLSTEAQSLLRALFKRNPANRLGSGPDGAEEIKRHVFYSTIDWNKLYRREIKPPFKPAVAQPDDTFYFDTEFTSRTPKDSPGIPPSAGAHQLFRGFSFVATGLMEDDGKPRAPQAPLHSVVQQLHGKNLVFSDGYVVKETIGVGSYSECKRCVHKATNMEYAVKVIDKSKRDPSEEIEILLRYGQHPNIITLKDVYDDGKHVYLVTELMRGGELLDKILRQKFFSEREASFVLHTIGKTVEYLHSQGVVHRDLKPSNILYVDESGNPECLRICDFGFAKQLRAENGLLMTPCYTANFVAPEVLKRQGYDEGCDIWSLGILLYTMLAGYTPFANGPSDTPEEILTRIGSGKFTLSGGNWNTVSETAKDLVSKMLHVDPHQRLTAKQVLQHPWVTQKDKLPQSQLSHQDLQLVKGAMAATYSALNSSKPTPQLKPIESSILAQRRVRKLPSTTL

[6] = Metabolic stability in mouse liver microsomes after 30 mins; format: ADME, Microsome; conditions: read-out: Stability
[7] = Metabolic stability in human liver microsomes after 30 mins; format: ADME, Microsome; conditions: read-out: Stability
[8] = Intrinsic clearance in mouse; format: ADME, organism-based; conditions: in vivo
[9] = target: Tyrosine-protein kinase Yes (Homo sapiens) (UniProt P07947); experiment: Inhibition of human YES1 at 1 uM
Sequence of Tyrosine-protein kinase Yes (Homo sapiens) (P07947 2-543 limits assumed): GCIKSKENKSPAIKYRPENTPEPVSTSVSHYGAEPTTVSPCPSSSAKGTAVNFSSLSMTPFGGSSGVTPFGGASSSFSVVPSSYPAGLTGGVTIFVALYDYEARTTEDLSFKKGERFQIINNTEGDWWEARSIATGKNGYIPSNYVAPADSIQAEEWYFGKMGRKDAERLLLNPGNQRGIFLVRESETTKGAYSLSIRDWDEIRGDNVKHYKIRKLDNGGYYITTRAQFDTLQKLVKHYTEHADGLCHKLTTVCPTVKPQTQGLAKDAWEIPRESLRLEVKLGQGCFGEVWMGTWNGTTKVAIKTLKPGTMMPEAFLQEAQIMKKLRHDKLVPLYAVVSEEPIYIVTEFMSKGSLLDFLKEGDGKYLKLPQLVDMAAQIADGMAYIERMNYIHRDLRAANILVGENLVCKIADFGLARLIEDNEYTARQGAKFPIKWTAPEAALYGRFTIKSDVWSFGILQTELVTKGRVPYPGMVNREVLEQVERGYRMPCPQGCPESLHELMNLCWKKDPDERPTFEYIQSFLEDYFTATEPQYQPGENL

Homo sapiens = species on record: Homo sapiens; experiment: Inhibition of human VEGFR at 1 uM
[10] = target: Tyrosine-protein kinase Lck (Homo sapiens) (UniProt P06239); experiment: Inhibition of human LCK at 1 uM
Sequence of Tyrosine-protein kinase Lck (Homo sapiens) (P06239 2-509 limits assumed): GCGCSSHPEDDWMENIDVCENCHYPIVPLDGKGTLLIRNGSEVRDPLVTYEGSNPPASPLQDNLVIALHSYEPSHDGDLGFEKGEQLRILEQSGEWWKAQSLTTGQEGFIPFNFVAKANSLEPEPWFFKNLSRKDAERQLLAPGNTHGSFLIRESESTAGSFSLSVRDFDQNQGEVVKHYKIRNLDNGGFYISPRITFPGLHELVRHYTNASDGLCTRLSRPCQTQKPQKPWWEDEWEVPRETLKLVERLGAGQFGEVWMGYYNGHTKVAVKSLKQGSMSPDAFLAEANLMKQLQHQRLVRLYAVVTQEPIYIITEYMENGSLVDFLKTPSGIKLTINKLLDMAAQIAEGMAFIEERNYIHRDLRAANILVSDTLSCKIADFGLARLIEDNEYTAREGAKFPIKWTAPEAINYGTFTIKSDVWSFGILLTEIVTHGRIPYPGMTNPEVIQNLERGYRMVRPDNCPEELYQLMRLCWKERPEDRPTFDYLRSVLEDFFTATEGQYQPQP

[11] = target: Mitogen-activated protein kinase kinase kinase 9 (Homo sapiens) (UniProt P80192); experiment: Inhibition of human MLK1 at 1 uM
Sequence of Mitogen-activated protein kinase kinase kinase 9 (Homo sapiens) (P80192 whole entry, looked up): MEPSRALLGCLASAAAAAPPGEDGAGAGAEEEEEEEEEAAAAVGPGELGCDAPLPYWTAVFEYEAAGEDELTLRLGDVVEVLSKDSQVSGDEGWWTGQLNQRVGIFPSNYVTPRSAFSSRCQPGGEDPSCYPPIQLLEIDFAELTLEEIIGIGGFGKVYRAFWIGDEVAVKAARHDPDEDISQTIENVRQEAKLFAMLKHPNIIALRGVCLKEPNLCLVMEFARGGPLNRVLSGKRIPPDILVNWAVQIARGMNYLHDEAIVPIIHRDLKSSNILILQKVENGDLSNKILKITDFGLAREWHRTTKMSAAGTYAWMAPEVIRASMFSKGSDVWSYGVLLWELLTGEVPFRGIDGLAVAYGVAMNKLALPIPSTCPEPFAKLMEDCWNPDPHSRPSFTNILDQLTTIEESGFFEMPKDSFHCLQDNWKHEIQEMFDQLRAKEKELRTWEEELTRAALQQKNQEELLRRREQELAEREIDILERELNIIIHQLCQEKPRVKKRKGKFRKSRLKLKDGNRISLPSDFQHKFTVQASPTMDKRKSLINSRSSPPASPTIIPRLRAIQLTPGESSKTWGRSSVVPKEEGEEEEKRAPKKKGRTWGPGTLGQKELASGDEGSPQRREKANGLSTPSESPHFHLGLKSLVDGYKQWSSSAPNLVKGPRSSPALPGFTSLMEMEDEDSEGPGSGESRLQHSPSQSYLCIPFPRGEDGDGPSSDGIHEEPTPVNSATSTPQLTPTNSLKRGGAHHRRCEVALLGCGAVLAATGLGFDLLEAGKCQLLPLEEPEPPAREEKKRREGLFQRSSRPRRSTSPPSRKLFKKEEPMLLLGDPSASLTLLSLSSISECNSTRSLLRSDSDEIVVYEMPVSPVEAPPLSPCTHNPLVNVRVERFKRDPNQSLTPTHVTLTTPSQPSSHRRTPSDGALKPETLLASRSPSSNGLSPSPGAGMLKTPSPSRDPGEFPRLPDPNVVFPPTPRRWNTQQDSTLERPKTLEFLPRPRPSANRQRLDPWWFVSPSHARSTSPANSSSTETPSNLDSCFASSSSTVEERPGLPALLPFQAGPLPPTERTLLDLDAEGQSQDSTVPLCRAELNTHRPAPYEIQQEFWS

[12] = target: Proto-oncogene tyrosine-protein kinase Src (Homo sapiens) (UniProt P12931); experiment: Inhibition of human SRC at 1 uM
Sequence of Proto-oncogene tyrosine-protein kinase Src (Homo sapiens) (P12931 2-536 limits assumed): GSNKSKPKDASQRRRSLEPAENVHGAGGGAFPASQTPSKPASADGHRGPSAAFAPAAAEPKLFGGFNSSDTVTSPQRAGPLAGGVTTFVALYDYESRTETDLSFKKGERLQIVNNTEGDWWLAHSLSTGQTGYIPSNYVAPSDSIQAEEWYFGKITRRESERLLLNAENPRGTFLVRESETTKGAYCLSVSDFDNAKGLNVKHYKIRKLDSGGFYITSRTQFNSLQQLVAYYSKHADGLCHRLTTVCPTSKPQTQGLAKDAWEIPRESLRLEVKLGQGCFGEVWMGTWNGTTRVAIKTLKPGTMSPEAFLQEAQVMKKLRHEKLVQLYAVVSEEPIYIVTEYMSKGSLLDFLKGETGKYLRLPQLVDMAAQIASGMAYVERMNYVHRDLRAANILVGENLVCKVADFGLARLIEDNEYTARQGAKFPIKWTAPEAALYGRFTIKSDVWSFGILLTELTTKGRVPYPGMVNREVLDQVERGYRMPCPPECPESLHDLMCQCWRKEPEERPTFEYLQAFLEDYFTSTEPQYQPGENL

[13] = target: T2, Mitogen-activated protein kinase kinase kinase kinase 2 (Homo sapiens) (UniProt Q12851); experiment: Inhibition of human GCK at 1 uM
T2 sequence (whole entry): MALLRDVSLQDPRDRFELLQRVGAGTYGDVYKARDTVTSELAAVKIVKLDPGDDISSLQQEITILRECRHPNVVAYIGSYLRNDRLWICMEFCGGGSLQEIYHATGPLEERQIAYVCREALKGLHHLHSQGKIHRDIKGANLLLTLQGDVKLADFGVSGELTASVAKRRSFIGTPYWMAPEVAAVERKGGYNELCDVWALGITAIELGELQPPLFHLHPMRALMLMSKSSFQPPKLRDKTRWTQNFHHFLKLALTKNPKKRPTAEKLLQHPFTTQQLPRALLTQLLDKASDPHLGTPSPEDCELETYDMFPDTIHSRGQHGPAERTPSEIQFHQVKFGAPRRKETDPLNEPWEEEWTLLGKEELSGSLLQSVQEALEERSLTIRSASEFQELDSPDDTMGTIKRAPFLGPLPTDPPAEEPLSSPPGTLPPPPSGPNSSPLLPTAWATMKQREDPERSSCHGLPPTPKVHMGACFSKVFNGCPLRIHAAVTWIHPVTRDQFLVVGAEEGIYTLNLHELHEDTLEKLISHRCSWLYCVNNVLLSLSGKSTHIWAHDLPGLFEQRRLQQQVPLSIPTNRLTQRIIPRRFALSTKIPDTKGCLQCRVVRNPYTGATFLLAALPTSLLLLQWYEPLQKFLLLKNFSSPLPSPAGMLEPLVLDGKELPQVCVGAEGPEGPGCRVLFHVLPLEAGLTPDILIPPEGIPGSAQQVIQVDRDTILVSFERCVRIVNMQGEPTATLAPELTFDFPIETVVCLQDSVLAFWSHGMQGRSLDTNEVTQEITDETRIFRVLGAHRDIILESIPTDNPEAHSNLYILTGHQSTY

[14] = target: Aurora kinase B (Homo sapiens) (UniProt Q96GD4); experiment: Inhibition of human Aurora B at 1 uM
Sequence of Aurora kinase B (Homo sapiens) (Q96GD4 whole entry): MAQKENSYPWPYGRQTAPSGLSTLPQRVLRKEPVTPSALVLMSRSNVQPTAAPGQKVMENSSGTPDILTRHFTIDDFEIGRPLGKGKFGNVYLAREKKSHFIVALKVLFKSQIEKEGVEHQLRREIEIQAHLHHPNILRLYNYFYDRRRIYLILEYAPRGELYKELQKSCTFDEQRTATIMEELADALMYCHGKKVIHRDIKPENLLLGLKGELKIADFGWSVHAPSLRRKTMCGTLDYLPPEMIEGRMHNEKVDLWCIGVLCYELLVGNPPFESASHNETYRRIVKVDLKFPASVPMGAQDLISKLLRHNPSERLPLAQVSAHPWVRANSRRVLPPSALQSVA

[15] = target: T3, Serine/threonine-protein kinase D1 (Homo sapiens) (UniProt Q15139); experiment: Inhibition of human PKD1 at 1 uM
T3 sequence (whole entry): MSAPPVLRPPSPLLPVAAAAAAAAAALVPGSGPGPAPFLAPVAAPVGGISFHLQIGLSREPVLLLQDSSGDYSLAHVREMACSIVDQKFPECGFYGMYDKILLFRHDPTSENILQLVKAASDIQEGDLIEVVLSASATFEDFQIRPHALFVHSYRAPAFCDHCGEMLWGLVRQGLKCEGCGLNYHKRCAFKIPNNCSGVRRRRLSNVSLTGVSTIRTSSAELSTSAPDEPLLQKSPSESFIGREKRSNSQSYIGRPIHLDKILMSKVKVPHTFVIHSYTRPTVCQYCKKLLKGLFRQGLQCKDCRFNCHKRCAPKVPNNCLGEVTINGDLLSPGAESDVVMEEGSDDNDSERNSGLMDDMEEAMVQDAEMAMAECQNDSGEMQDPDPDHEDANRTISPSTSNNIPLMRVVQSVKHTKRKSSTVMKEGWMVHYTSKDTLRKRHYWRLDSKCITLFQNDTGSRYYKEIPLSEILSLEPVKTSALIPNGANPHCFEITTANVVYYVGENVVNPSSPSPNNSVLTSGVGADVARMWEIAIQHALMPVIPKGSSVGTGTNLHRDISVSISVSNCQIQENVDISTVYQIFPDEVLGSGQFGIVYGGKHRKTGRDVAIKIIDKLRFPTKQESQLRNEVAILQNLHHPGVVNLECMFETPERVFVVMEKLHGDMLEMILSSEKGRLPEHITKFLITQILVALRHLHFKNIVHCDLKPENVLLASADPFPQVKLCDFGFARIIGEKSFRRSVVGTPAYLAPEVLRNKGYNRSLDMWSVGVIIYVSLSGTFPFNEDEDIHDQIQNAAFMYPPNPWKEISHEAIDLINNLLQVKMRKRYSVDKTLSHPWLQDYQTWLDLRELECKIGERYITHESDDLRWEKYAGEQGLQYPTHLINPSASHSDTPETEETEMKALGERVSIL

[16] = target: Serine/threonine-protein kinase Chk2 (Homo sapiens) (UniProt O96017); experiment: Inhibition of human CHK2 at 1 uM
[17] = target: Dual specificity mitogen-activated protein kinase kinase 1 (Homo sapiens) (UniProt Q02750); experiment: Inhibition of human MKK1 at 1 uM
Sequence of Dual specificity mitogen-activated protein kinase kinase 1 (Homo sapiens) (Q02750 whole entry): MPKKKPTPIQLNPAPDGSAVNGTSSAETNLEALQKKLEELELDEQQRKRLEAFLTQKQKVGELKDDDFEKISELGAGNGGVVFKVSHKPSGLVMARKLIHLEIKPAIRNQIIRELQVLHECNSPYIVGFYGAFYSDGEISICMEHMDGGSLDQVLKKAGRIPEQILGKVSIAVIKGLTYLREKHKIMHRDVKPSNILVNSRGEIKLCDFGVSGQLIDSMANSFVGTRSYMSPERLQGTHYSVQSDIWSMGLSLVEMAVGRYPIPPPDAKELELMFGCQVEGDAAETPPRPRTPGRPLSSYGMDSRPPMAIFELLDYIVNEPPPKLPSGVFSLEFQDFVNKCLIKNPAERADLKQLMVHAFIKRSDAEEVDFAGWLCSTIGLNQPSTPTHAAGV

## CC(C)CCNc1ccc(-c2cnc3ccc(N4CCN(C)CC4)nn23)cn1
Plasmodium berghei
  inhibition: Active

## CC(C)CCNc1nccc(-c2cnc3ccc(NC4CCN(C)CC4)nn23)n1
Plasmodium berghei
  inhibition: Active

## N#Cc1ccc(-c2cnc3ccc(NCCc4cccnc4)nn23)cc1
Plasmodium berghei
  inhibition: Active

## COC(=O)Nc1cccc(-c2cnc3ccc(NC4CCN(C)CC4)nn23)c1
Plasmodium berghei
  inhibition: Active

## CC(C)CCNc1ccc(-c2cnc3ccc(N4CCC(N)CC4)nn23)cn1
Plasmodium vivax
  inhibition: Active
Plasmodium berghei
  inhibition: Active
[1]
  inhibition: Active
[2]
  inhibition: Active
[3]
  inhibition: Active
[4]
  inhibition: Active
[5]
  inhibition: Active
[6]
  remaining at 0.5 h: 90%
[7]
  remaining at 0.5 h: 90%

## CC(C)CCNc1ncc(-c2cnc3ccc(NC4CCN(C)CC4)nn23)cn1
Plasmodium berghei
  inhibition: Active

## COCCNc1ccc(-c2cnc3ccc(NC4CCN(C)CC4)nn23)cn1
Plasmodium berghei
  inhibition: Active

## CC(C)CCNC(=O)c1ccc(-c2cnc3ccc(N[C@H]4CC[C@H](N)CC4)nn23)cc1
Plasmodium berghei
  inhibition: Active

## CCCCNc1ccc(-c2cnc3ccc(NC4CCN(C)CC4)nn23)cn1
Plasmodium berghei
  inhibition: Active

## CC(C)CCNc1cc(-c2cnc3ccc(NC4CCN(C)CC4)nn23)ccn1
Plasmodium berghei
  inhibition: Active

## CN1CCC(Nc2ccc3ncc(-c4ccc(NCC5CC5)nc4)n3n2)CC1
Plasmodium berghei
  inhibition: Active

## CC(C)CCNc1ccc(-c2cnc3ccc(NC4CN(C)C4)nn23)cn1
Plasmodium berghei
  inhibition: Active

## CC(C)CCNC(=O)c1ccc(-c2cnc3ccc(NC4CCN(C)CC4)nn23)cc1
Plasmodium berghei
  inhibition: Active

## CC(C)CCNc1ncc(-c2cnc3ccc(N[C@H]4CC[C@H](N)CC4)nn23)cn1
Plasmodium berghei
  inhibition: Active

## CN1CCC(Nc2ccc3ncc(-c4cccc(NC(=O)C5CC5)c4)n3n2)CC1
Plasmodium berghei
  inhibition: Active

## NC(=O)c1ccc(-c2cnc3ccc(NCCc4cccnc4)nn23)cc1
Plasmodium berghei
  inhibition: Active

## NC(=O)c1ccc(-c2cnc3ccc(NCCc4ccccn4)nn23)cc1
Plasmodium berghei
  inhibition: Active

## CC(C)CCNc1ccc(-c2cnc3ccc(NC4CCN(C)CC4)nn23)cn1
Plasmodium vivax
  inhibition: Active
Plasmodium berghei
  inhibition: Active
[8]
  CLint scaled: 49.7 mL/min/kg
[9]
  inhibition: Active
Homo sapiens
  inhibition: Active
[10]
  inhibition: Active
[11]
  inhibition: Active
[12]
  inhibition: Active
[4]
  inhibition: Active
[13]
  inhibition: Active
[14]
  inhibition: Active
[15]
  inhibition: Active
[16]
  inhibition: Active
[17]
  inhibition: Active
[5]
  inhibition: Active
[6]
  remaining at 0.5 h: 63%

## CC(C)CCNc1ccc(-c2cnc3ccc(N4CCC(N(C)C)CC4)nn23)cn1
Plasmodium berghei
  inhibition: Active
[6]
  remaining at 0.5 h: 84%
[7]
  remaining at 0.5 h: 80%

## CC(C)CCNc1ccc(-c2cnc3ccc(NC4CCNCC4)nn23)cn1
Plasmodium berghei
  inhibition: Active

## CC(C)CCNc1ccc(-c2cnc3ccc(NC4CCN(C)C4)nn23)cn1 (centres undefined)
Plasmodium vivax
  inhibition: Active
Plasmodium berghei
  inhibition: Active
[5]
  inhibition: Active
[6]
  remaining at 0.5 h: 74%
[7]
  remaining at 0.5 h: 63%

## CC(=O)Nc1cccc(-c2cnc3ccc(N[C@H]4CC[C@H](N)CC4)nn23)c1
Plasmodium berghei
  inhibition: Active

## CC(=O)Nc1cccc(-c2cnc3ccc(NCCc4ccccn4)nn23)c1
Plasmodium berghei
  inhibition: Active

## Fc1cccc(-c2cnc3ccc(NCCc4cccnc4)nn23)c1
Plasmodium berghei
  inhibition: Active

## CC(C)CCOc1ccc(-c2cnc3ccc(N[C@H]4CC[C@H](N)CC4)nn23)cn1
Plasmodium berghei
  inhibition: Active
